Data on 7 compounds can be found in ChEMBL document CHEMBL2390886, “Guaifenesin derivatives promote neurite outgrowth and protect diabetic mice from neuropathy” (J Med Chem, 2013).

Activity calls are given as the source filed them. The calls are words filed in the database; no cut-off is given here.

Series [1] relates to DRG neuron. Put plainly: Neuroprotective activity in Sprague-Dawley rat DRG neurons assessed as enhancement of neurite outgrowth at 0.01 to 1 uM after 24 hrs by confocal microscopic analysis. It counts as functional. In a few lines:
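DRG from adult male Sprague-Dawley rats dissociated; neurons cultured in defined Hams medium. Test agent incubated 24 h, then DIC images captured by confocal microscopy. Total neurite length per neuron measured morphometrically with a Weibel grid as crosspoints per cell, relative to control neurons of the same preparation. Mean ± SEM of 6 replicate cultures; one-way ANOVA with Tukey's post hoc test.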

The test system of series [2] is DRG neuron. Put plainly: Neuroprotective activity in Sprague-Dawley rat DRG neurons assessed as sprouting of neurites at 1 uM after 24 hrs by confocal microscopic analysis. The class given is functional. An outline of the steps: (§1)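 Dissociated DRG neurons from adult male Sprague−Dawley rats cultured in defined medium with compound for 24 h. DIC images by confocal microscopy. Total neurite length per cell scored with Weibel-grid morphometry as intersects per cell, compared with control neurons of the same preparation. n = 6 replicate cultures; mean ± SEM; one-way ANOVA with Tukey's test.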

The nature of series [3]: AUC (0 to t) in C57BL/6J mouse at 10 mg/kg, po by LC-MS/MS analysis. It counts as ADME, organism-based. Also noted: dose 10 mg/kg, route oral. As to conditions: plasma. In a few lines: (§2)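 Single oral dose […] given to control and STZ-diabetic mice; plasma analysed by LC−MS/MS. Samples vortexed 2 min, centrifuged, organic layer dried under N2 at room temperature and reconstituted in 0.2% TFA in MeOH/water 20:80. Standards 20–100 000 nM in water; internal standard response variable, not used for quantification.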

Series [4] is described as follows: Tmax in C57BL/6J mouse at 10 mg/kg, po by LC-MS/MS analysis. It counts as ADME, organism-based. Also noted: dose 10 mg/kg, route oral. As to conditions: in vivo. An outline of the steps: as §2
Series [5] in a line: Cmax in streptozotocin-induced C57BL/6J mouse diabetic neuropathy model at 10 mg/kg, po by LC-MS/MS analysis. It counts as ADME, organism-based. Also noted: dose 10 mg/kg, route oral. The settings on record: in vivo. In a few lines: as §2
Series [6] concerns Mus musculus. Put plainly: Antidiabetic activity in streptozotocin-induced C57BL/6J mouse diabetic neuropathy model assessed as effect on hyperglycemia at 10 to 100 mg/kg/day, po administered 6 days per week for 4 weeks. It counts as functional, organism-based. In a few lines: (§3)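 Type 1 diabetes induced in fasted mice by ip STZ 90 mg/kg in sterile citrate buffer on 2 consecutive days, confirmed 4 days later and at study end by tail-prick blood glucose (reflectance meter). Compound or vehicle (water) by oral gavage 6 days/week from diabetes onset for 4 weeks. Body weight, glucose, and sciatic MNCV recorded. MNCV taken at 37 °C under isoflurane, stimulating at sciatic notch and Achilles tendon (5 V, 0.05 ms square wave), recording in ipsilateral paw interosseus muscles. n = 10−12/group; mean ± SEM; one-way ANOVA with Dunnett's test.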

The nature of series [7]: AUC (0 to t) in streptozotocin-induced C57BL/6J mouse diabetic neuropathy model at 10 mg/kg, po by LC-MS/MS analysis. It counts as ADME, organism-based. Also noted: dose 10 mg/kg, route oral. As to conditions: in vivo. In a few lines:
as §2

In series [8] the test system is Mus musculus. Put plainly: Toxicity in C57BL/6J mouse sciatic nerve assessed as motor neuron conduction velocity at 10 to 100 mg/kg/day, po administered 6 days per week for 4 weeks (reference value: 35.6 +/- 1.1 m/s). Also noted: route oral. The class given is organism-based. As to conditions: in vivo.
The subject of series [9] is Mus musculus. Nature of the series: Neuroprotective activity in streptozotocin-induced C57BL/6J mouse diabetic neuropathy model assessed as prevention of motor neuron conduction velocity slowing at 10 to 100 mg/kg/day, po administered 6 days per week for 4 weeks. The class given is functional, organism-based. In a few lines:
as §3

The test system of series [10] is Mus musculus. Nature of the series: Toxicity in C57BL/6J mouse assessed as unusual behavior at 10 to 100 mg/kg/day, po administered 6 days per week for 4 weeks. The class given is organism-based. Also noted: route oral. As to conditions: in vivo.
Series [11] is described as follows: Cmax in C57BL/6J mouse at 10 mg/kg, po by LC-MS/MS analysis. Also noted: dose 10 mg/kg, route oral. The settings on record: in vivo. It counts as ADME, organism-based. In a few lines:
as §2

For series [12], the system named is DRG neuron. Nature of the series: Neuroprotective activity in Sprague-Dawley rat DRG neurons assessed as enhancement of neurite outgrowth at >10 nM after 24 hrs by confocal microscopic analysis. It counts as functional. An outline of the steps:
as §1

Series [13] is described as follows: Tmax in streptozotocin-induced C57BL/6J mouse diabetic neuropathy model at 10 mg/kg, po by LC-MS/MS analysis. As to conditions: in vivo. Also noted: dose 10 mg/kg, route oral. It counts as ADME, organism-based. In a few lines: as §2
The test system of series [14] is Mus musculus. Nature of the series: Antidiabetic activity in streptozotocin-induced C57BL/6J mouse diabetic neuropathy model assessed as effect on weight loss at 10 to 100 mg/kg/day, po administered 6 days per week for 4 weeks. The class given is functional, organism-based. In a few lines: as §3
Series [15] deals with Mus musculus. Put plainly: Toxicity in C57BL/6J mouse assessed as change in body weight at 10 to 100 mg/kg/day, po administered 6 days per week for 4 weeks (reference value: 26.7 +/- 0.4 g). The class given is organism-based. Also noted: route oral. As to conditions: in vivo.
Series [16] can be described thus: Metabolic stability in mouse liver microsomes assessed as compound remaining at 2 uM after 1 hr by LC-MS/MS analysis. It counts as ADME, Microsome. As to conditions: read-out: Stability. In a few lines: (§4)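 2 μM compound incubated with mouse or human liver microsomes plus excess NADPH at 37 °C in a shaking water bath for 0 and 60 min (n = 6). Quenched with 2 volumes acetonitrile, centrifuged, supernatant diluted 1:1 with water, analysed by LC−MS/MS as % remaining. Propranolol control.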

The test system of series [17] is DRG neuron. Nature of the series: Neuroprotective activity in Sprague-Dawley rat DRG neurons assessed as enhancement of neurite outgrowth at 0.01 uM after 24 hrs by confocal microscopic analysis. It counts as functional. An outline of the steps:
as §1

Series [18] is described as follows: Permeability of the compound after 5 hrs by PAMPA. It counts as ADME. The settings on record: read-out: permeability. In a few lines:
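Precoated PAMPA plate warmed to room temperature. Donor: 25 μM compound in 5% DMSO/PBS; acceptor: 5% DMSO/PBS. Incubated 5 h at 25 °C in water bath. Donor and acceptor samples quantified by LC−MS/MS against calibration standards; mass retention also determined. Propranolol control.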

The subject of series [19] is Mus musculus. Nature of the series: Antidiabetic activity in streptozotocin-induced C57BL/6J mouse diabetic neuropathy model assessed as effect on hyperglycemia at 1 to 10 mg/kg/day, po administered 6 days per week for 4 weeks. It counts as functional, organism-based. An outline of the steps: as §3
Series [20] has as its system Mus musculus. Put plainly: Antidiabetic activity in streptozotocin-induced C57BL/6J mouse diabetic neuropathy model assessed as effect on weight loss at 1 to 10 mg/kg/day, po administered 6 days per week for 4 weeks. The class given is functional, organism-based. In a few lines:
as §3

The test system of series [21] is Mus musculus. Nature of the series: Neuroprotective activity in streptozotocin-induced C57BL/6J mouse diabetic neuropathy model assessed as prevention of motor neuron conduction velocity slowing at 1 to 10 mg/kg/day, po administered 6 days per week for 4 weeks. It counts as functional, organism-based. In a few lines: as §3
The nature of series [22]: Metabolic stability in human liver microsomes assessed as compound remaining at 2 uM after 1 hr by LC-MS/MS analysis. It counts as ADME, Microsome. The settings on record: read-out: Stability. In a few lines:
as §4

Series [23] deals with DRG neuron. Put plainly: Neuroprotective activity in Sprague-Dawley rat DRG neurons assessed as enhancement of neurite outgrowth up to 1 uM after 24 hrs by confocal microscopic analysis. The class given is functional. In a few lines: as §1

Consider `Cc1ccccc1OCC(O)CO` (racemic), for which the outcome in the series on DRG neuron [1] was Active.
Still for that read-out and setting: the entry for `CCc1ccccc1OCC(O)CO` (stereo not given) is “inactive”.
`COc1ccccc1OCC(O)CO` (racemic) [GUAIFENESIN]: the result in the series on DRG neuron [2], in the series with Mus musculus [9] and with DRG neuron [12] was Active. The values for the AUC(0-t) in [3] and in series [7] were 2.73 µM·h and 1.91 µM·h, respectively. Moreover, the time of peak concentration (Tmax) in series [4] and in series [13] was 4.98 min in each case. Moreover, the figures for the Cmax in series [5] and in series [11] were 5.27 µM and 5280 nM, respectively. Besides, the outcome with Mus musculus [6] and in the series on Mus musculus [14] was inactive. Besides, the results for the Activity in the series on Mus musculus [8], in the series with Mus musculus [10] and in the series on Mus musculus [15] were 35.1 meter/s, “Non-toxic” and 27.1 g, respectively.
Consider `COc1ccccc1OC[C@@H](O)CF`, for which the outcome in the series on DRG neuron [1] was inactive.
Regarding `COc1ccccc1OC[C@H](O)CO`, the values for the AUC(0-t) in series [3] and in [7] were 0.737 µM·h and 0.746 µM·h, respectively. Moreover, the Tmax in series [4] and in [13] was 10 min each time. Moreover, the Cmax in series [5] is 0.741 µM; in series [11], 440 nM. The remaining at 1 h, 2 µM in series [16] was 92.4%; in series [22], 97.4%. Besides, the result in the series on DRG neuron [17] and in the series with Mus musculus [21] was Active. Further, the Papp at 5 h in series [18] was found to be 6.3 ×10⁻⁶ cm/s. Also, the result in the series with Mus musculus [19] and in the series on Mus musculus [20] was inactive.
As for `COc1ccccc1NCC(O)CO` (racemic), the outcome in the series with DRG neuron [23] was inactive.
As for `COc1ccccc1OC[C@@H](O)CO`, the result in the series on DRG neuron [1] was inactive. For the same compound, the remaining at 1 h, 2 µM in [16] worked out at 92.9%; in [22], 94.8%. Also, in [18], the Papp at 5 h came to 8.2 ×10⁻⁶ cm/s.
